Bioassay records: PubChem BioAssay, several laboratories
An excerpt weighted towards active compounds, which were near 1.7% of everything screened.
APJ agonist: agonists of human apelin receptor APJ, primary screen, CHO-K1 cells, PathHunter beta-arrestin, luminescence | P35414 | 0% DMSO wells, 100% apelin | activation, % at 20 µM | 330,000 tested, 0.11% active;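 active = activation more than six SD over the plate average, tested at 20 µM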;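 also: 0% = DMSO alone and 100% = apelin-13 at 10 nM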
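Assay system: CHO-K1 cells stably expressing ProLink-tagged human APJ and arrestin–beta-gal acceptor. Compound dosing: 20 µM single point, 1% DMSO. Times: 16-18 h seeding, 90 min dark compound exposure, 60 min detection. Detection: beta-gal luminescence. Evaluation: APJ–arrestin association signal. Controls: negative DMSO alone, positive Apelin-13 at 10 nM.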
PfG6PD inh: PfG6PD enzyme inhibitors, primary screen, biochemical, fluorescence intensity, uHTS; glucose-6-phosphate dehydrogenase-6-phosphogluconolactonase (Plasmodium falciparum 3D7); 350,000 tested, 0.78% active; inhibition, % at 20 µM; PfGluPho enzyme, NADPH resazurin-diaphorase fluorescence; AID 504690, 2011;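 active = inhibition reaching at least a set limit at 20 µM in the primary screen, cut at about 59% in these data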;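 also: 0% = DMSO wells with substrate and 100% = DMSO wells lacking glucose-6-phosphate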
CXCR6 block: CXCR6 receptor inhibitors, primary screen, cell-based, beta-arrestin, luminescence, CHO-K1 PathHunter, 1536-well; inhibition, % at 20 µM; 360,000 tested, 0.36% active; C-X-C chemokine receptor type 6 (Homo sapiens), O00574; in the data active = inhibition above about 34%, passing the limit was not always enough;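 also: antagonist mode with CXCL16 agonist at 10 nM final; 0% = 10 nM CXCL16 with DMSO and 100% = unstimulated wells without agonist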
APJ antag: antagonists of human apelin receptor APJ, primary screen, CHO-K1 cells, beta-arrestin complementation, luminescence; AID 2521, 2010; 330,000 tested, 0.32% active; inhibition, % at 20 µM; P35414;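 active = inhibition above about 40% at 20 µM, limit read from the data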;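 also: cells challenged with 10 nM apelin-13 agonist together with compound; plate controls were apelin-13 plus DMSO wells for no effect and DMSO wells lacking apelin-13 for full effect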
B2AR ag: beta2AR agonists driving receptor internalization, primary screen, cell-based, FAP fluorogen, flow cytometry. 340,000 tested, 0.43% active. response, % (test concentration not listed). Am2.2-beta2AR cells. AID 504454, 2011;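 active = response above a set limit, near 3 SD of response in nonfluorescent compounds, cut at about 42% in these data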
CCR6 antag: CCR6 receptor antagonists, primary screen, cell-based, CHO-K1, luminescence, beta-arrestin, uHTS | C-C chemokine receptor type 6 (Homo sapiens), P51684 | CHO-K1 CCR6 PathHunter beta-arrestin, CCL20-stimulated | inhibition, % at 20 µM | 340,000 tested, 0.49% active | AID 493098, 2011;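 active = compounds whose inhibition of the agonist-driven luminescence signal at 20 µM reaches about 50%, limit read from the data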;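 also: cells stimulated with CCL20 at 14 nM final; plate controls were DMSO with CCL20 for no effect and DMSO without agonist for full effect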
Target sequence (P51684 whole entry, looked up): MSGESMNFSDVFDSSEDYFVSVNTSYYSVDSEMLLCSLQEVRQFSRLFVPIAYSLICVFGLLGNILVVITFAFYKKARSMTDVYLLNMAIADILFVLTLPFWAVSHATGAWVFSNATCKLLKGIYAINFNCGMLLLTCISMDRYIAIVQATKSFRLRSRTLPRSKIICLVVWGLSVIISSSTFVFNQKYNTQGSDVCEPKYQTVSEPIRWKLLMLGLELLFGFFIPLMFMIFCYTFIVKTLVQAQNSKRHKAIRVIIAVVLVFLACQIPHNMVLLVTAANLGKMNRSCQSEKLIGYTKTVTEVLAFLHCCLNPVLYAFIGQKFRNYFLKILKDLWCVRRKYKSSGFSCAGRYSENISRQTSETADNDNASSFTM
Beta2AR ag CP1: beta2AR agonists via receptor internalization, confirmation, cell-based, FAP fluorogen, flow cytometry, single point, cherry pick 1; shares compounds with B2AR ag; Am2.2-beta2AR cells, FAP surface receptor; active compounds read low; percent response (surface receptor), % at 10 µM; 1,100 tested, 25% active;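 active = surface receptor percent response at or below 58%, roughly 3 SD from nonfluorescent compounds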
B2AR FAP counter: counter-screen for beta-2AR agonists: fluorescence in Am2.2 cells; shares compounds with B2AR ag; FAP fluorogen flow cytometry, fluorescence counterscreen; active compounds read low; calls only at 10 µM; 1,100 tested, under 10 active; AID 588765;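 active = percent response below a set limit in fluorescence channel 1 and below 50% in channel 8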
* marks the source's active call; other numbers are inactive results; ! = not confirmed by another sample.

Screening CCOc1cc(CNCCc2ccc(S(N)(=O)=O)cc2)ccc1OCc1ccc(Cl)cc1 returned APJ agonist 14.6, PfG6PD inh 17.8, CXCR6 block 18.7, APJ antag 23.2, B2AR ag 49.5*, CCR6 antag 1.9, Beta2AR ag CP1 31.2* and B2AR FAP counter inactive.
Screening O=c1nc(-c2ccccc2)c2ccccc2[nH]1 returned APJ agonist -1.1, PfG6PD inh -5.7, CXCR6 block -2.1, APJ antag 8.7, B2AR ag 60.4*, CCR6 antag 26.4, Beta2AR ag CP1 112.8 and B2AR FAP counter inactive.
`CCC(C)c1ccc(S(=O)(=O)N2CCN(C(C)C(=O)NC3CCCC3)CC2)cc1` (stereo unspecified) gave APJ agonist -2.3, PfG6PD inh -10.8, CXCR6 block -2.3, APJ antag 9.2, B2AR ag -7.3 and CCR6 antag 8.0.
O=C1CNC(=S)N1Cc1cccc(Cl)c1 was read as APJ agonist -4.9, PfG6PD inh -1.9, CXCR6 block 6.0, APJ antag -8.9, B2AR ag 14.3 and CCR6 antag 1.1.
COc1cccc(NC2c3ccccc3C(=O)N2Cc2ccco2)c1 (stereo unspecified) was read as APJ agonist -3.4, PfG6PD inh 16.5, CXCR6 block 4.7, APJ antag 8.1, B2AR ag 68.7*, CCR6 antag -6.5, Beta2AR ag CP1 103.6 and B2AR FAP counter inactive.
CCN(CC)C(=O)CSc1nc(-c2ccccc2)cc(=O)[nH]1 was read as APJ agonist -1.5, PfG6PD inh -30.7, CXCR6 block 0.0, APJ antag -9.1, B2AR ag -2.2, CCR6 antag 2.8, Beta2AR ag CP1 120.0 and B2AR FAP counter inactive.
For Cc1ccc(S(=O)(=O)N2CCC(C(=O)Nc3nnc(-c4ccc(F)cc4)s3)CC2)cc1 the results were APJ agonist 1.0, PfG6PD inh -3.5, CXCR6 block -1.6, APJ antag -23.2, B2AR ag 65.4*, CCR6 antag -19.1, Beta2AR ag CP1 102.1 and B2AR FAP counter inactive.
`CCc1ccccc1NC(=O)CSc1nnc(C2CC2)n1CC1CCCO1` (stereo unspecified) gave APJ agonist 0.4, PfG6PD inh 4.9, CXCR6 block -5.2, APJ antag -13.5, B2AR ag 2.8 and CCR6 antag 1.5.
For COc1ccccc1NS(=O)(=O)c1cccc(NC(=O)c2nc3nc(C)cc(C)n3n2)c1 the results were APJ agonist -2.7, PfG6PD inh 0.7, CXCR6 block 0.4, APJ antag 18.1, B2AR ag -2.1, CCR6 antag 14.5, Beta2AR ag CP1 136.3 and B2AR FAP counter inactive.
For COC(=O)c1cc(NC(=O)Cn2c(=O)oc3ccccc32)cc(C(=O)OC)c1 the results were APJ agonist -1.7, PfG6PD inh -1.6, CXCR6 block 1.0, APJ antag 0.3, B2AR ag 70.6*, CCR6 antag 6.5, Beta2AR ag CP1 122.5 and B2AR FAP counter inactive.
Cc1cc(C)nc(N/N=C/c2ccccc2OCc2ccc(Br)cc2)n1 was read as APJ agonist -1.4, PfG6PD inh 6.5, CXCR6 block 3.1, APJ antag 7.9, B2AR ag 27.0 and CCR6 antag -1.4.
For Cc1ccc(OCC(=O)Nc2ccc(S(=O)(=O)N3CCCC3)cc2)cc1 the results were APJ agonist 1.0, PfG6PD inh -2.5, CXCR6 block -5.3, APJ antag 11.4, B2AR ag 1.1 and CCR6 antag 0.4.
COc1ccc(COC(=O)CNC(=O)C2CCCCC2)cc1F was read as APJ agonist -0.5, PfG6PD inh 3.4, CXCR6 block -4.1, APJ antag 9.8, B2AR ag 0.0 and CCR6 antag 11.6.
CCOC(=O)c1ccc(S(=O)(=O)N2CCN(C3CC(=O)N(c4ccc(OC)cc4)C3=O)CC2)cc1 (stereo unspecified) was read as PfG6PD inh 9.5, CXCR6 block -0.5, B2AR ag 52.3*, CCR6 antag -1.4, Beta2AR ag CP1 106.3 and B2AR FAP counter inactive.
Screening COC(=O)c1ccccc1S(=O)(=O)N(Cc1ccco1)Cc1cc2cc(OC)ccc2[nH]c1=O returned APJ agonist 1.1, PfG6PD inh 5.0, CXCR6 block 6.0, APJ antag -1.0, B2AR ag 6.0 and CCR6 antag 0.1.
Screening CCN(Cc1ccccc1)C(=O)c1ccc(N(C)S(=O)(=O)c2ccc(C)cc2)cc1 returned APJ agonist 2.1, PfG6PD inh 12.6, CXCR6 block 2.1, APJ antag -12.9, B2AR ag -4.3 and CCR6 antag 26.4.
`CC(C)(C(=O)O)c1ccc(C(O)CCCN2CCC(C(O)(c3ccccc3)c3ccccc3)CC2)cc1` (stereo unspecified) gave APJ agonist -3.6, PfG6PD inh 14.7, CXCR6 block 9.0, APJ antag -1.8, B2AR ag -3.1, CCR6 antag 1.8, Beta2AR ag CP1 81.6 and B2AR FAP counter inactive.
For O=C(CSc1nnc(-c2ccc(O)cc2)o1)Nc1ccccc1 the results were APJ agonist -0.8, PfG6PD inh -0.5, CXCR6 block -0.4, APJ antag -9.7, B2AR ag 9.0 and CCR6 antag 7.2.
Screening CCOc1ccc(-c2cc(C(=O)NCCCn3ccnc3)c3cc(Br)ccc3n2)cc1 returned APJ agonist 14.7, PfG6PD inh 11.6, CXCR6 block -13.5, APJ antag -5.3, B2AR ag 50.2*, CCR6 antag -1.4, Beta2AR ag CP1 66.8 and B2AR FAP counter inactive.
Cc1cc(N2CCN(C)CC2)ccc1NC(=O)c1cccc(S(=O)(=O)N2CCc3ccccc3C2)c1 was read as APJ agonist 0.6, PfG6PD inh 0.5, CXCR6 block 3.2, APJ antag -1.7, B2AR ag 42.0*, CCR6 antag 16.5, Beta2AR ag CP1 82.5 and B2AR FAP counter inactive.
